From the EternaBench riboswitch data

Assays:
MS2 coat protein [1] = test: apparent Kd, MS2 coat protein; higher = weaker binding; RNA-MaP array; theophylline 2 mM where present
In short: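 Designs were transcribed by stalled E. coli RNA polymerase on Illumina sequencing-chip clusters. They were titrated with SNAP-549-labelled MS2 coat protein from 0.7 or 1.5 nM, doubling to 3 µM, without and then with constant ligand. Buffer: 100 mM Tris-HCl pH 7.5, 80 mM KCl, 4 mM MgCl2, BSA, DTT, yeast tRNA, Tween-20. Green signal was normalised to red-channel RNA signal and control-cluster median Fmax. Apparent Kd is the median of filtered per-cluster binding-curve fits.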

MS2 coat protein [2] = test: apparent Kd, MS2 coat protein; higher = weaker binding; RNA-MaP array
In short: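 In Tris-HCl pH 7.5 buffer with KCl, MgCl2, BSA, DTT, tRNA and Tween20, with or without input ligand, fluorescently labeled MS2 coat protein at 1.5 nM to 3 μM was incubated at room temperature with designed RNAs. The RNAs had been transcribed on an Illumina sequencing chip from sequenced DNA templates, and incubation ran 0.8–1.5 h at the lowest to 10–20 min at the highest concentrations. Apparent Kd is the median of binding-curve fits for individual clusters. Designs measured on fewer than 10 clusters were excluded.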

[3] = designed as: ON switch for theophylline, no ligand
[4] = ligand present: theophylline, designed as: ON switch for theophylline
[5] = designed as: OFF switch for theophylline, no ligand
[6] = ligand present: theophylline, designed as: OFF switch for theophylline
[7] = designed as: OFF switch for flavin mononucleotide, no ligand
[8] = ligand present: flavin mononucleotide, designed as: OFF switch for flavin mononucleotide
[9] = designed as: ON switch for flavin mononucleotide, no ligand
[10] = ligand present: flavin mononucleotide, designed as: ON switch for flavin mononucleotide

Sequence | apparent Kd (MS2 coat protein [2]; [7]) [nM] | apparent Kd (MS2 coat protein [2]; [8]) [nM] | also measured
GCUGUAAGUGCAGAUACCAGCGUGUUAUAUUUCUAAUGACAUGAGGAUCACCCAUGUAAAUGCCCUUGGCAGCUGCACUUACAGC |  |  | apparent Kd (MS2 coat protein [1]; [3]): 16.1 nM; apparent Kd (MS2 coat protein [1]; [4]): 16.9 nM
AACAGGGCUCGCACGAAGCCCUAAGGUGAUACCAGCACAUGUAAGUGCCCUUGGCAGCACGGUACAUGAGGAUCACCCAUGUAGA |  |  | apparent Kd (MS2 coat protein [1]; [3]): 64.3 nM; apparent Kd (MS2 coat protein [1]; [4]): 255 nM
AUAACAUGAGGAUCACCCAUGUAAGCAGAUACCAGCUAGGAAACUAGCCCUUGGCAGCUGCAUAGUGAUCCAUAUAUCUGCUAAU |  |  | apparent Kd (MS2 coat protein [1]; [5]): 53.6 nM; apparent Kd (MS2 coat protein [1]; [6]): 42.8 nM
AAGGGUGAGUCUCUAAUCCGUUUGACGGAUACCAGCGAGAGAUAUCGCCCUUGGCAGCCGACGACAUGAGGAUCACCCAUGUAAA |  |  | apparent Kd (MS2 coat protein [1]; [5]): 14.7 nM; apparent Kd (MS2 coat protein [1]; [6]): 17.2 nM
AGCGGAACGGAAGGGUCCCAAAAUUGUGAUACCAGCCUUGAAUCCGGCCCUUGGCAGCACAUGAGGAUCACCCAUGUACUGCGAU |  |  | apparent Kd (MS2 coat protein [1]; [5]): 12.9 nM; apparent Kd (MS2 coat protein [1]; [6]): 39.4 nM
AACAUGAGGAUCACCCAUGUCGGGUAUAGGAAUGUGUGUCUGCAGGAUAUGCCUUGCAUUGCAUAGCAGAAGGGCACGGCUCAG | 125 | 64.2 | 
UCGUGCAGUGAGGAUAUCCCGAAGGCUUCCAUUGGAGAAGGCACUACAUGAGGAUCACCCAUGUGGCUUGAUAA | 44 | 56.5 | 
CUCCUGGCAGGAUAUACAUGAGGAUCACCCAUGUUCCGAGCGUCCCAAACGACACGGUGUAGAAGGGCCAAGAU | 12.8 | 17.3 | 
CUACCAAAUUGAGGAUAUAGCCUGGGAGAACCAAGUUCCAUGAAAUACAUGAGGAUCACCCAUGUCUAGAAGGCAACAAUGGCC | 92.4 | 145 | 
CCUUAUUCAUAGAAGGAGUUCAUCCUACGUGGACUAGGAUAUAUAUUCGACAUGAGGAUCACCCAUGUAUCUGAGAUCGUGGUA | 29.3 | 26.2 | 
GUCGAGAUUCAAGGAUAUCCGAUCUUACGCAUAGUAGAAUGACAUGAGGAUCACCCAUGUGUCCAGGAGAAGGUGAAUGGAUUU | 33.3 | 21.6 | 
AUCUAGUGCCUCAAGGAUAUGCACAGAGAGACAUGAGGAUCACCCAUGUAACAAGCAUGCUCAACGCAGAAGGUGACACUUAAGAU |  |  | apparent Kd (MS2 coat protein [2]; [9]): 39.2 nM; apparent Kd (MS2 coat protein [2]; [10]): 12.7 nM
CACGGAAAUCAGAAGGCGCCUACACACGCAUUGCGAGGAUAUGACCGGUCGGUCCACAUGAGGAUCACCCAUGUUAACUAACGC |  |  | apparent Kd (MS2 coat protein [2]; [9]): 16.3 nM; apparent Kd (MS2 coat protein [2]; [10]): 12.2 nM
GGAAGUAGAUGUCAGGAUAUCAAAAGCAUAACAUGAGGAUCACCCAUGUCCAAAAGGCAGAGAAUUGAGAAGGGACGUAGGUUACA |  |  | apparent Kd (MS2 coat protein [2]; [9]): 42.2 nM; apparent Kd (MS2 coat protein [2]; [10]): 14.4 nM
CUAAUUAUCGAGAAGGAACGACGCAUCACCGAUCUAGCACACAUGAGGAUCACCCAUGUACACCGUUAGGAUAUCGCAAACCAG | 8.46 | 9.82 | 
GUUAUCUCAUGUUCGACGGACAUGAGGAUCACCCAUGUACCUUAGGAUAUUGAUGAAAUAUGGCGCAAGAAGGAAGGUAACGCU | 6.47 | 7.52 | 
GUUCGUAGGUAGGAUAUAAGAGCUGUACUCUUCUUAGAAGGACCCACAUGAGGAUCACCCAUGUUUUGGGCGUG | 10.3 | 35.5 | 
AGCGAAUAAGGAUAUACGUGAAAAGCACUUAGAGUUGGAUCACAUGAGGAUCACCCAUGUAGAAGGUAUGACGA | 18.6 | 15.7 | 
AAGUGCAGCCGAGGAUAUAUCCACACGCCAGUACCCUCUCACAUGAGGAUCACCCAUGUUACCGGAUAGAAGGCGGUUUAUUAU | 31.7 | 58.5 | 
AAUCGCAAUUGAGGAUAUUGAACUGAAUUGGCCACAUGAGGAUCACCCAUGUGACCUGUCUCCGUCAAGAAGGCAAUGUGGUGG |  |  | apparent Kd (MS2 coat protein [2]; [9]): 5.61 nM; apparent Kd (MS2 coat protein [2]; [10]): 4.81 nM
CCGCGUGCGGAAGGAUAUAUCCUAUGUUAGGAAAAUAACACAUGAGGAUCACCCAUGUCGAAGAGAUAGAAGGUCCGACAUACA |  |  | apparent Kd (MS2 coat protein [2]; [9]): 29.5 nM; apparent Kd (MS2 coat protein [2]; [10]): 14 nM
UACAUGAACGUCAGGAUAUUGGUAUAUUACCUAGCCAAGAAGGGACAUGAGGAUCACCCAUGUAUUCGGUCCAA | 25.2 | 65.2 | 
UUGUCCCGAGGAUAUGAGAGGGAGUACAUGAGGAUCACCCAUGUCAUGAAUCUUCAUAUCUCAGAAGGCGGUUGAU | 4.85 | 6.24 | 
